Experiments:
[1] = target: T1, 5-hydroxytryptamine receptor 2C (Homo sapiens) (UniProt P28335); assay: Antagonist activity at 5HT2C receptor (unknown origin) 10 uM by radioligand binding assay relative to control
T1 sequence (whole entry): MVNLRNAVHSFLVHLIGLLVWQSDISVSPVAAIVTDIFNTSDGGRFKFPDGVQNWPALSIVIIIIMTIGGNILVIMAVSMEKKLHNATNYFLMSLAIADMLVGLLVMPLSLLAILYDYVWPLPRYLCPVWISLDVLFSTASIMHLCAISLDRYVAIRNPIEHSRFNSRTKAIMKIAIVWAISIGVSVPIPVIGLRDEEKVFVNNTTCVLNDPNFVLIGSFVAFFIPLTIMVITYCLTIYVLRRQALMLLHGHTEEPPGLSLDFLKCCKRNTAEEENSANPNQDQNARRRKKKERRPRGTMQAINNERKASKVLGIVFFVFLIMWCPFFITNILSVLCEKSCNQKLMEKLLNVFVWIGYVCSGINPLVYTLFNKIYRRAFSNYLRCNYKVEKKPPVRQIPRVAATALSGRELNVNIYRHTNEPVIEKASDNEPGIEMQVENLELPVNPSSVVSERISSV

[2] = target: 5-hydroxytryptamine receptor 2A (Homo sapiens) (UniProt P28223); assay: Antagonist activity at 5HT2A receptor (unknown origin) at 10 uM by radioligand binding assay relative to control
Sequence of 5-hydroxytryptamine receptor 2A (Homo sapiens) (P28223 whole entry): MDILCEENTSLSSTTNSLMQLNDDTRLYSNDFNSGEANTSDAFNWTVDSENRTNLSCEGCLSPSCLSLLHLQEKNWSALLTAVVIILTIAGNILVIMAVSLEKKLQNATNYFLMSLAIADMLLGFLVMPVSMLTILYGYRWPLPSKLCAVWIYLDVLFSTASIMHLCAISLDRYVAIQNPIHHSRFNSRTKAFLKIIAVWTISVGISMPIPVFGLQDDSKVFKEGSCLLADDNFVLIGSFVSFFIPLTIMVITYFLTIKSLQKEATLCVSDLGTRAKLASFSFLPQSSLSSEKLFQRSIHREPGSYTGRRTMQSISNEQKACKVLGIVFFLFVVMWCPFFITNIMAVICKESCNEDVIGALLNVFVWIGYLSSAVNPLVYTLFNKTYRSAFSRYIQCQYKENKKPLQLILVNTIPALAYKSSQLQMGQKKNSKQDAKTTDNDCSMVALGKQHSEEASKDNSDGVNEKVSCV

[3] = target: T2, 5-hydroxytryptamine receptor 2B (Homo sapiens, UniProt P41595); assay: Antagonist activity at 5HT2B receptor (unknown origin) at 10 uM by radioligand binding assay relative to control
T2 sequence (P41595 whole entry): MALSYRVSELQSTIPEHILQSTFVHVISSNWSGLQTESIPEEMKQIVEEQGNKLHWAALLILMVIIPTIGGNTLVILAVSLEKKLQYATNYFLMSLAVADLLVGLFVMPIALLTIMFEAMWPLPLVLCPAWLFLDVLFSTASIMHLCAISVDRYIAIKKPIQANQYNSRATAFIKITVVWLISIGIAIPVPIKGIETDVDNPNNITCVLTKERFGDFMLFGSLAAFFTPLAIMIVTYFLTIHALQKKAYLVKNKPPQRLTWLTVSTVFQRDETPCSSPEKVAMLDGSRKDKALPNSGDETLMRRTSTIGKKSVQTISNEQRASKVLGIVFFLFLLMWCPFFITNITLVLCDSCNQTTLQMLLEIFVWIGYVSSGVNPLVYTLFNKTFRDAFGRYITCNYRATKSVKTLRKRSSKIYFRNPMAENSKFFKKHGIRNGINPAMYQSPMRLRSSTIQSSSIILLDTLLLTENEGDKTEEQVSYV

[4] = target: T3, 5-hydroxytryptamine receptor 2C (Homo sapiens, UniProt P28335); assay: Antagonist activity at 5HT2C receptor (unknown origin) by radioligand binding assay
T3 sequence (P28335 whole entry): T1 sequence (whole entry)

[5] = target: T2, 5-hydroxytryptamine receptor 2B; assay: Antagonist activity at 5HT2B receptor (unknown origin) by radioligand binding assay
[6] = target: T2, 5-hydroxytryptamine receptor 2B; assay: Agonist activity at 5-HT2B receptor (unknown origin) by calcium mobilization assay; type: functional
[7] = target: T2, 5-hydroxytryptamine receptor 2B; assay: Agonist activity at 5-HT2B receptor (unknown origin) assessed as maximal response at 10 uM by calcium mobilization assay relative to 3 nM 5-HT; type: functional
Method in brief: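 Calcium mobilization read-out of agonism at 5-HT2B, with 5-HT as the reference agonist. Potency is expressed as pEC50. Maximal response to test compound at 10 μM is expressed relative to the maximal response to 5-HT at 3.0 nM.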

[8] = target: T2, 5-hydroxytryptamine receptor 2B; assay: Antagonist activity at 5-HT2B receptor (unknown origin) assessed as inhibition of 5HT-indued response by calcium mobilization assay; type: functional
Method in brief: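 Antagonist mode of the 5-HT2B calcium mobilization assay: 5-HT at 1.6 nM was challenged with various concentrations of test compound. Inhibition is expressed as pIC50.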

| SMILES | inhibition ([1]; filed as antagonist) [%] | inhibition [2] [%] | inhibition ([3]; filed as antagonist) [%] | Ki [4] [µM] | Ki [5] [nM] | inhibition [1] [%] | inhibition [3] [%] | EC50 [6] [nM] | Rmax [7] [%] | IC50 [8] [µM] |
| --- | --- | --- | --- | --- | --- | --- | --- | --- | --- | --- |
| COc1ccc(CCCc2cc(=O)c3c(O)cccc3o2)cc1 | 87.9 | -1.6 | 75.3 |  |  |  |  |  |  |  |
| Cc1cccc(CCCc2cc(=O)c3c(O)cccc3o2)c1 | 59.4 | 14.4 | 57.7 | 3.16 | 2000 |  |  |  |  |  |
| COc1cccc(CCCc2cc(=O)c3c(O)cccc3o2)c1 | 67.4 | 9.8 | 69.3 |  |  |  |  |  |  |  |
| O=c1cc(CCCc2cccc(F)c2)oc2cccc(O)c12 | 44.4 | 8.4 | 52.7 |  | 2510 |  |  |  |  |  |
| O=c1cc(CCCc2ccc(C(F)(F)F)cc2)oc2cccc(O)c12 |  | 19.5 | 50 |  | 2510 | 36 |  |  |  |  |
| O=c1cc(CCCc2ccc(OC(F)(F)F)cc2)oc2cccc(O)c12 |  | -5 |  |  |  | 32.6 | 35.3 |  |  |  |
| O=c1cc(CCCc2ccc(Cl)cc2)oc2cccc(O)c12 |  | 9.3 | 50.4 |  | 2510 | 35.8 |  |  |  |  |
| Cc1ccc(CCCc2cc(=O)c3c(O)cccc3o2)cc1 | 51.2 | 17.2 | 50 | 3.16 | 1580 |  |  |  |  |  |
| N#Cc1cccc(CCCc2cc(=O)c3c(O)cccc3o2)c1 |  | 7.2 | 91.1 |  | 79.4 | 15.5 |  | 501 | 12 | 6.31 |
| O=c1cc(CCCc2cccc(Cl)c2)oc2cccc(O)c12 | 44.8 | 13.9 | 61.7 |  | 2000 |  |  |  |  |  |
| O=c1cc(CCCc2cccc(C(F)(F)F)c2)oc2cccc(O)c12 | 43.5 | 8.7 | 65.8 |  | 1000 |  |  |  |  |  |
| O=c1cc(CCCc2ccc(F)cc2)oc2cccc(O)c12 |  | 14.2 | 49.2 |  |  | 33.9 |  |  |  |  |
